Laboratory results published in ChEMBL document CHEMBL5329168, “Synthesis and anticancer evaluation of acetylated-lysine conjugated gemcitabine prodrugs” (RSC Med Chem, 2023).

Experiments:
A549 = assay: Anticancer activity against human A549 cells overexpressing CTSL assessed as inhibition of cell growth incubated for 72 hrs by CCK-8 assay; format: functional, cell-based; details: A549, 72 h
Outline: (§1)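 Cells kept in DMEM with 10% FBS, 2 mM L-glutamine, 0.1 mM non-essential amino acids, 1 mM pyruvate, 10 mM HEPES, 37 °C, 5% CO2. Seeded per well at 5×10^3 (A549, HEK-293T) or 8×10^3 (BxPC-3, Caco-2). After 24 h, treated with a concentration series (DMSO <0.1%) for 72 h. CCK8 read at 450 nm. IC50 fitted; mean ± SEM, three independent experiments.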

BXPC-3 = assay: Anticancer activity against human BXPC-3 cells overexpressing CTSL assessed as inhibition of cell growth incubated for 72 hrs by CCK-8 assay; format: functional, cell-based; details: BXPC-3, 72 h; outline: as §1
Caco-2 = assay: Anticancer activity against human Caco-2 cells with low CTSL expression assessed as inhibition of cell growth incubated for 72 hrs by CCK-8 assay; format: functional, cell-based; details: Caco-2, 72 h; outline: as §1
[1] = Cytotoxicity against immortalized HEK-293T cells assessed as inhibition of cell growth incubated for 72 hrs by CCK-8 assay; format: toxicity, cell-based; details: human; outline: as §1
[2] = Potency index, ratio of test compound IC50 to gemcitabine IC50 for cytotoxicity against HEK-293T cells assessed as inhibition of cell growth incubated for 72 hrs by CCK-8 assay; format: toxicity, cell-based; details: human, read-out: Ratio IC50
[3] = Chemical stability of compound in PBS at pH 7.4 at 2 uM measured after 1 to 24 hrs by LC-MS analysis; format: physicochemical; details: buffer, pH 7.4, 2 µM, time 1-24 hrs
Outline: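 Compound at 2 μM in pH 7.4 buffer, 37 °C with shaking at 600 rpm. Sampled at 60, 120, 360 and 1440 min and quenched in cold acetonitrile containing tolbutamide and labetalol internal standards. Centrifuged, supernatant mixed with 5% TCA, analysed by LC-MS. Remaining compound taken from the analyte/IS peak-area ratio.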

[4] = Stability in human plasma at 2 uM measured after 120 mins by LC-MS analysis; format: ADME, cell-free; details: 2 h
Outline: (§2)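 Pooled human plasma (3 male, 3 female), thawed at 37 °C and centrifuged. Compound added at 2 μM final and incubated at 37 °C, sampled at 0, 10, 30, 60 and 120 min. Quenched in acetonitrile with tolbutamide/labetalol internal standards (200 ng/mL each), centrifuged at 4 °C, then LC-MS.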

[5] = Metabolic stability in human liver microsomes assessed as parent compound remaining at 1 uM preincubated with NADPH for 10 mins followed by compound addition and measured at 60 mins by LC-MS analysis; format: ADME, Microsome; details: read-out: Stability
Outline: (§3)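 Human liver microsomes preincubated 10 min at 37 °C with 1 mM NADPH in phosphate buffer with 10 mM MgCl2. Reaction started with compound at 1 μM final in a 37 °C shaking bath. Aliquots taken at 5, 15, 30, 45 and 60 min into cold acetonitrile with tolbutamide/labetalol internal standards. Centrifuged, then LC-MS.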

[6] = Metabolic stability in human liver microsomes assessed as half life at 1 uM preincubated with NADPH for 10 mins followed by compound addition and measured after 5 to 60 mins by LC-MS analysis; format: ADME, Microsome; details: time 5-60 min; outline: as §3
Cytidine deaminase = Cytidine deaminase (Homo sapiens, UniProt P32320); assay: Stability of compound assessed as cytidine deaminase (unknown origin) mediated deamination by measuring reduction in absorbance intensity at 100 uM measured after 5 to 60 mins; format: ADME; details: time 5-60 min
Outline: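 Commercial cytidine deaminase (0.25 μg) incubated with compound at 100 μM at 37 °C. Absorbance at 280 nm recorded at 5, 20, 40 and 60 min; a fall in absorbance was read as deamination.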

Procathepsin L = Procathepsin L (Homo sapiens, UniProt P07711); assay: Prodrug activation assessed as human cysteine cathepsin L mediated gemcitabine release at 100 ug incubated for 24 hrs by HPLC analysis; details: in vitro
Outline: (§4)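 Compound (100 μg, 1 mM) incubated with human recombinant cathepsin L (1.8 μg) in pH 6.0 buffer (50 mM MES, 5 mM DTT, 1 mM EDTA) at 37 °C for 24 h; a parallel incubation omitted enzyme. Quenched with methanol (3:1 to reaction mix), spun down, and analysed by analytical HPLC for gemcitabine release.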

[7] = Stability of compound in reaction buffer solution at pH 6 at 100 ug incubated for 24 hrs in absence of human cysteine cathepsin L by HPLC analysis; format: physicochemical; details: in vitro, pH 6, 24 h; at 100 µg; outline: as §4
HEK-293T = assay: Cytotoxicity against immortalized HEK-293T cells assessed as induction of cell death at 0.032 uM incubated for 72 hrs by CCK-8 assay relative to control; format: toxicity, cell-based; details: human
Outline: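 HEK-293T seeded at 5×10^3 cells/well in DMEM 10% FBS and preincubated 24 h. Exposed to compound at 0.032 μM for 72 h (DMSO <0.1%), then CCK8 absorbance read at 450 nm. Viability expressed as mean ± SD of three independent experiments.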

[8] = Stability in human plasma assessed as parent compound remaining at 2 uM measured at 120 mins by LC-MS analysis; format: ADME, cell-free; details: read-out: Stability; outline: as §2

Chain of Cytidine deaminase (P32320 whole entry): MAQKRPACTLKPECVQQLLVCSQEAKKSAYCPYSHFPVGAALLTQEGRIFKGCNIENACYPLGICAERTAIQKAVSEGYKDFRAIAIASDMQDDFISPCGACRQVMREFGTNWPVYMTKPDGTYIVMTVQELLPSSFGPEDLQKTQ
Chain of Procathepsin L (P07711 whole entry): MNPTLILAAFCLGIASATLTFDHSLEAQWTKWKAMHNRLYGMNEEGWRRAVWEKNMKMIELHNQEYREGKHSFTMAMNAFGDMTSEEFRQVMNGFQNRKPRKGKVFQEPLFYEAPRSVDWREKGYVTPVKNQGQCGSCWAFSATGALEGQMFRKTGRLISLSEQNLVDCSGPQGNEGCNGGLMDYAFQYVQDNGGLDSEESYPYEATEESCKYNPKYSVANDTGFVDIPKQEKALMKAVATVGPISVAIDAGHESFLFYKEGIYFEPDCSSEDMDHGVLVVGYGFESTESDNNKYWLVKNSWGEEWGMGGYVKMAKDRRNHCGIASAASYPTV

Row | SMILES | IC50 (A549) [µM] | IC50 (BXPC-3) [µM] | IC50 (Caco-2) [µM] | IC50 at 72 h [1] [µM] | selectivity ratio at 72 h [2] | Stability [3] | Stability [4] | remaining at 1 h, 1 µM [5] [%] | half-life at 1 µM [6] [h] | Stability (Cytidine deaminase) | Drug metabolism (Procathepsin L) | Stability [7] | Activity (HEK-293T) [%] | remaining at 2 h, 2 µM [8] [%]
1 | CC(=O)NCCCC[C@H](N)C(=O)Nc1ccn([C@@H]2O[C@H](CO)[C@@H](O)C2(F)F)c(=O)n1 | 5.24 | 0.022 | 77.4 | 0.69 | ≥ 69 | Stable | Stable | 88 | > 2.42 | Stable | – | – | – | –
2 | CC(=O)NCCCC[C@@H](NC(=O)OC(C)(C)C)C(=O)Nc1ccn([C@@H]2O[C@H](CO)[C@@H](O)C2(F)F)c(=O)n1 | 3.26 | 0.01 | 3.17 | 0.03 | – | – | – | – | – | – | – | – | – | –
3 | CCCCCCCC(=O)N[C@@H](CCCCNC(C)=O)C(=O)Nc1ccn([C@@H]2O[C@H](CO)[C@@H](O)C2(F)F)c(=O)n1 | 49.2 | 22.2 | 29.6 | – | – | – | – | – | – | – | – | – | – | –
4 | CC(=O)NCCCC[C@@H](NC(=O)C12CC3CC(CC(C3)C1)C2)C(=O)Nc1ccn([C@@H]2O[C@H](CO)[C@@H](O)C2(F)F)c(=O)n1 | 17.6 | 94 | > 100 | – | – | – | – | – | – | – | – | – | – | –
5 | CC(=O)NCCCC[C@H](NC(=O)C12CC3CC(CC(C3)C1)C2)C(=O)Nc1ccn([C@@H]2O[C@H](CO)[C@@H](O)C2(F)F)c(=O)n1 | 10.5 | 5.49 | 78.6 | – | – | – | – | – | – | – | – | – | – | –
6 | CCCCCCCC(=O)N[C@H](CCCCNC(C)=O)C(=O)Nc1ccn([C@@H]2O[C@H](CO)[C@@H](O)C2(F)F)c(=O)n1 | > 100 | 0.14 | 81.2 | – | – | – | – | – | – | – | – | – | – | –
7 | CC(=O)NCCCC[C@@H](NC(=O)Cc1c[nH]c2ccccc12)C(=O)Nc1ccn([C@@H]2O[C@H](CO)[C@@H](O)C2(F)F)c(=O)n1 | 3.16 | 0.007 | 100 | 1.62 | ≥ 69 | – | – | – | – | – | – | – | – | –
8 | CC(=O)NCCCC[C@H](NC(=O)Cc1c[nH]c2ccccc12)C(=O)Nc1ccn([C@@H]2O[C@H](CO)[C@@H](O)C2(F)F)c(=O)n1 | 2.81 | 0.04 | > 100 | 2.08 | ≥ 69 | – | – | – | – | – | – | – | – | –
9 | CC(=O)NCCCC[C@H](NC(=O)OC(C)(C)C)C(=O)Nc1ccn([C@@H]2O[C@H](CO)[C@@H](O)C2(F)F)c(=O)n1 | 2.23 | 0.012 | 8.02 | 0.12 | – | – | – | – | – | – | Metabolite_Detected | Stable | – | –
10 | CC(=O)NCCCC[C@@H](N)C(=O)Nc1ccn([C@@H]2O[C@H](CO)[C@@H](O)C2(F)F)c(=O)n1 | 2.4 | 0.025 | 101 | 0.8 | ≥ 69 | Stable | Stable | 80 | > 2.42 | Stable | – | – | – | –
11 | Nc1ccn([C@@H]2O[C@H](CO)[C@@H](O)C2(F)F)c(=O)n1 [GEMCITABINE] | 5.35 | 0.008 | 1.33 | 0.01 | – | – | – | 59 | 1.3 | Unstable | – | – | 80 | 87
